≈ marks a conversion by molar mass, not a printed value. Entries after “also recorded” stand apart in the source; their conditions may differ. Each block holds one molecule with its values, some of them ahead of it.
Key:
[1] = biological target: human recombinant glyoxylase II (Homo sapiens, UniProt Q16775); assay: Binding specificity, glyoxylase II activity; assay type: biochemical; conditions: for reduction of glyoxylase II activity: concentration not stated in the sentence (Table S2)
[2] = test system: Klebsiella pneumoniae NDM; assay: MIC, broth microdilution / checkerboard; assay type: cell-based
Procedure, shortened: (§1)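 Two-fold dilution series in Mueller Hinton broth, per CLSI. Meropenem stock was in water and test compound stock in 50% DMSO, with final DMSO <1.0%. Wells got a 0.5 McFarland-standardised inoculum and were incubated at 35 °C for 18–20 h. MIC was the lowest concentration with no visible growth, run in triplicate.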

[3] = test system: Klebsiella pneumoniae ATCC 700603; assay: MIC, broth microdilution / checkerboard; assay type: cell-based
E. coli TWA (IMP-8) = assay: Antimicrobial susceptibility testing, broth microdilution; assay type: cell-based; conditions: Escherichia coli, read-out: MIC alone
Procedure, shortened: as §1

E. coli AUS 271 (NDM-1) = assay: as above; assay type: cell-based; conditions: Escherichia coli, read-out: MIC alone
Procedure, shortened: as §1

E. coli ATCC 25922 = assay: as above; assay type: cell-based; conditions: Escherichia coli, ATCC25922, read-out: MIC alone
Procedure, shortened: as §1

[4] = test system: K. pneumoniae USA 449 (NDM); assay: as above; assay type: cell-based; conditions: Klebsiella pneumoniae, read-out: MIC alone
Procedure, shortened: as §1

[5] = In vivo single-dose pharmacokinetics; design: species or system BALB/c mice; conditions: 10 mg/kg.b.w IP, plasma
Procedure, shortened: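 Female BALB/c mice, 6–8 weeks, acclimatised two weeks, got meropenem 10 mg/kg.b.w plus test compound 10 mg/kg.b.w together IP. Animals were killed at 0, 5, 15, 30, 45, 60, 90 and 120 min post-dose, with blood taken by cardiac puncture and stored at −80 °C. Drugs were quantified by LC–MS/MS (C18, water/acetonitrile with 0.1% TFA gradient, ESI, MRM mode).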

E. coli FEK (NDM-4) = assay: Antimicrobial susceptibility testing, broth microdilution; assay type: cell-based; conditions: Escherichia coli, read-out: MIC alone
Procedure, shortened: as §1

[6] = test system: E. cloacae IR 386 (NDM-1); assay: as above; assay type: cell-based; conditions: Enterobacter cloacae, read-out: MIC alone
Procedure, shortened: as §1

E. cloacae KAR (VIM-1) = assay: as above; assay type: cell-based; conditions: Enterobacter cloacae, read-out: MIC alone
Procedure, shortened: as §1

E. coli JAP (IMP-1) = assay: as above; assay type: cell-based; conditions: Escherichia coli, read-out: MIC alone
Procedure, shortened: as §1

K. pneumoniae NDM = assay: Time kill kinetic study; assay type: cell-based; conditions: without BP1
Procedure, shortened: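 Overnight culture was diluted to about 10^6 cfu/mL and exposed to test compound fixed at 32 mg/L plus meropenem 0.5, 1 or 2 mg/L. Incubation was at 35 °C with 100 rpm shaking, alongside drug-free and meropenem-only controls. At 0, 2, 4, 6, 8 and 24 h, 0.1 mL was plated on MHA and incubated at 35 °C for ≥18 h, then cfu/mL counted. Analysis was by ANOVA.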

reduction of glyoxylase II activity [1]: 39%
Compound: O=C(O)CN(CCN(CC(=O)O)CC(=O)O)CC(=O)O [EDTA]

Compound: O=C(O)CN1CCN(CC(=O)O)CCN(CC(=O)O)CC1 [NOTA, 1,4,7-triazacyclononane-1,4,7-triacetic acid]
MIC ([2]; drug alone): do not possess any activity
inhibition of glyoxylase II ([1]; up to 500 μM): did not reduce the activity
MIC ([3]; drug alone): do not possess any activity; also recorded: resistant from 256 to 0.125

reduction of glyoxylase II activity [1]: 48%
Compound: c1ccc(CN(CCN(Cc2ccccn2)Cc2ccccn2)Cc2ccccn2)nc1 [TPEN, N,N,N′,N′-tetrakis(2-pyridinylmethyl)-1,2-ethanediamine]

Compound: C[C@@H](O)[C@H]1C(=O)N2C(C(=O)O)=C(S[C@@H]3CN[C@H](C(=O)N(C)C)C3)[C@H](C)[C@H]12 [meropenem]
MIC ([2]; Klebsiella pneumoniae): 128 µg/mL
MIC (E. coli TWA (IMP-8)): 4 µg/mL (≈ 10.4 µM)
MIC (E. coli AUS 271 (NDM-1)): 128 µg/mL (≈ 334 µM)
MIC (E. coli ATCC 25922): 0.06 µg/mL (≈ 0.156 µM)
MIC [4]: 128 µg/mL (≈ 334 µM)
time of peak concentration (Cmax) post drug administration [5]: 15 min
MIC (E. coli FEK (NDM-4)): 128 µg/mL (≈ 334 µM)
MIC ([3]; Klebsiella pneumoniae, ATCC700603): 0.03 µg/mL
MIC [6]: 32 µg/mL (≈ 83.4 µM)
MIC (E. cloacae KAR (VIM-1)): 16 µg/mL (≈ 41.7 µM)
MIC (E. coli JAP (IMP-1)): 8 µg/mL (≈ 20.9 µM)
time-kill activity, meropenem-only test group (K. pneumoniae NDM): ineffectiveness
